Most compounds without a hit are left out; they make up all but 1.9% or so of the library.
Tb MetRS inh – blocks T. brucei methionyl-tRNA synthetase activity. inhibition, % at 11.9 µM. actives 0.4% (n = 360,000). purified T. brucei MetRS, ATP depletion, Kinase-Glo luminescence;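 active means inhibition above a per-plate cutoff of the control wells' mean inhibition plus 3 SD, cut at about 5.5% in these data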
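Material – parasite MetRS enzyme · Medium – HEPES-MgCl2-KCl buffer plus DTT, spermine, BSA, pyrophosphatase · Reagent – ATP, methionine and E. coli bulk tRNA substrates · Times – 15 min enzyme-compound preincubation, 2 h reaction, 10 min detection, 25 °C · Measured by – luminescence of leftover ATP · Evaluation – percent inhibition relative to median high and low control wells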
sPLA2-III inh – Inhibits HGIII-sPLA2 liposome hydrolysis, primary screen; Q9NZ20; QFRET BODIPY PC-A2 liposome hydrolysis, fluorescence; inhibition, % at 12.2 µM; actives 0.56% (n = 370,000); AID 743126;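 active means inhibition above mean plus 3 SD of compounds lying within the high and low control bounds, cut at about 19% in these data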
PLC-gamma1 inh – PLC-gamma1 (human) inhibition, primary screen; P19174; purified PLC-gamma1, fluorogenic substrate, fluorescence; inhibition, % at 12.2 µM; actives 0.84% (n = 370,000); AID 720700; in the data active means inhibition above about 9.5%
PLCb3 inh – PLC-beta3 (human) inhibition, primary screen. inhibition, % at 12.2 µM. actives 0.18% (n = 370,000). Purified PLC-beta3, fluorogenic substrate, fluorescence. Q01970; in the data active means inhibition above about 11%
DAGLB inh – blocks human DAGLB lipase activity. Q8NCG7. HEK293T DAGLB membrane lysate, EnzChek fluorogenic substrate. inhibition, % at 5.17 µM. AID 504411. actives 0.059% (n = 340,000); in the data active means inhibition above about 34%
Target sequence (Q8NCG7 whole entry, looked up): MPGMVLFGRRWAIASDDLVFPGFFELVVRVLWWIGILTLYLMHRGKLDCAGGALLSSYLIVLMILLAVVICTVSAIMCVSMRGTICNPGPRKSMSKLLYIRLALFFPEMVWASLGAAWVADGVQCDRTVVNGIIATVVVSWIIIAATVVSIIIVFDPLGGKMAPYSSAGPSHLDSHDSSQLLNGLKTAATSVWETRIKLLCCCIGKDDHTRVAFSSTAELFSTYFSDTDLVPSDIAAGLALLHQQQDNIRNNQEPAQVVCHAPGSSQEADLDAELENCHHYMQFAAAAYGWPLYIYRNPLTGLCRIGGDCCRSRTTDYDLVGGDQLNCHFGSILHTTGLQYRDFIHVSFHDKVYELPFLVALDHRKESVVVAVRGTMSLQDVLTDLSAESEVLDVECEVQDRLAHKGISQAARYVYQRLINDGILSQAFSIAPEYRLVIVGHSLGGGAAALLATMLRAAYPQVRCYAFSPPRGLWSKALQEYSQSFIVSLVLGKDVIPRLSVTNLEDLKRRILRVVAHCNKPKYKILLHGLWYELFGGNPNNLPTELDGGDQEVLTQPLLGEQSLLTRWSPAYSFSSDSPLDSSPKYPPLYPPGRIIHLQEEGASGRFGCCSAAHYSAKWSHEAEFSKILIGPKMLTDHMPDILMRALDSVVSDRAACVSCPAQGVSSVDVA
Tb MetRS conf – Trypanosoma brucei MetRS inhibition confirmed. shares compounds with Tb MetRS inh. T. brucei MetRS enzyme, luminescence (ATP depletion). inhibition, % at 11.9 µM. actives 93% (n = 1,400). AID 624412; in the data active means inhibition above about 7%
Jurkat tox – kills Jurkat cells in T. brucei MetRS counterscreen. inhibition, % at 8.3 µM. actives 12% (n = 1,400). Jurkat cells viability, ATP luminescence. shares compounds with Tb MetRS inh; in the data active means inhibition above about 15%
Tb MetRS inh FP – T. brucei MetRS inhibition, orthogonal assay | shares compounds with Tb MetRS inh | purified T. brucei MetRS, fluorescence polarization | inhibition, % at 11.9 µM | actives 44% (n = 1,400) | AID 651607; in the data active means inhibition above about 17%
Large screens that a line does not name were inactive (follow-up assays come after a bar, where shown).

CN1C(=O)C[C@@](C#N)(C(=O)NCCc2ccccc2)[C@H]1c1ccccc1	none (no result: Tb MetRS inh, DAGLB inh)
COc1ccc(CCn2c(C)cc3c(c2=O)C(c2ccc4c(c2)OCO4)C(C#N)=C(N)O3)cc1OC (stereo not given)	Tb MetRS inh 16 | Tb MetRS conf inactive | Jurkat tox inactive | Tb MetRS inh FP inactive
c1ccc(Nc2ccnc(Nc3ccccc3)n2)cc1	Tb MetRS inh 10 | Tb MetRS conf 24 | Jurkat tox inactive | Tb MetRS inh FP inactive
Cc1cccc(C)c1NC(=O)CN(C)C(=O)c1ccc(-n2cncn2)c([N+](=O)[O-])c1	none
CCn1c(=O)cc(SCC(=O)N(C)Cc2ccccc2)c2ccccc21	none
Cc1c(-c2ccc(Br)cc2)nc2ccccn12	Tb MetRS inh 12 | Tb MetRS conf 23 | Jurkat tox inactive | Tb MetRS inh FP inactive
COc1ccc(CN2CCN(c3ncnc4scc(-c5ccc(F)cc5)c34)CC2)cc1	none
OCC1(CCOc2ccccc2)CCN(Cc2nc3ccc(F)cc3[nH]2)CC1	Tb MetRS inh 7.5 | Tb MetRS conf 21 | Jurkat tox inactive | Tb MetRS inh FP inactive
COc1ccc(C(=O)Nc2ccc(Cl)cc2C(=O)NCc2ccco2)cc1OC	none
O=C(Nc1nc2c(s1)CCCC2)C1CCCN1C(=O)c1cccs1 (stereo not given)	Tb MetRS inh 5.9 | Tb MetRS conf inactive | Jurkat tox inactive | Tb MetRS inh FP inactive
COc1cccc(CNC(=O)[C@H]2CCCN2C(=O)[C@H]2CCCN2C(=O)c2cccs2)c1	none (no result: Tb MetRS inh, DAGLB inh)
CC(C)(C)c1ccccc1NC(=O)c1ccc(-n2cncn2)c([N+](=O)[O-])c1	Tb MetRS inh 13.5 | Tb MetRS conf 43.4 | Jurkat tox inactive | Tb MetRS inh FP inactive
C/C(=N\NC(=O)CSCc1ccc([N+](=O)[O-])cc1)c1ccccc1	none
O=C(NCCc1c[nH]c2ccccc12)OCc1cn(-c2ccc(Cl)cc2)nn1	none (no result: Tb MetRS inh, DAGLB inh)
Nc1nc2ccccc2n1CCOc1ccc(Cl)cc1	Tb MetRS inh 26 | Tb MetRS conf 45 | Jurkat tox inactive | Tb MetRS inh FP 22
O=c1[nH]c2ccc(Cl)cc2c(=O)n1Cc1ccco1	Tb MetRS inh 9.4 | Tb MetRS conf 27.9 | Jurkat tox inactive | Tb MetRS inh FP inactive
COc1ccc(CCNC(=O)c2ccc(-c3ccc([N+](=O)[O-])cc3Cl)o2)cc1OC	Tb MetRS inh 5.7 | Tb MetRS conf 8.7 | Jurkat tox 32 | Tb MetRS inh FP 19
Cc1ccccc1CN1CCCCC(NC(=O)C(C)(C)C)C1=O (stereo not given)	none (no result: Tb MetRS inh, DAGLB inh)
c1ccc(Nc2nnc(-c3ccc4c(c3)OCO4)o2)cc1	none (no result: Tb MetRS inh, DAGLB inh)
COc1ccc(OCc2cc(C(=O)NCc3nc(C)cs3)no2)c(Cl)c1	Tb MetRS inh 6.2 | Tb MetRS conf 29 | Jurkat tox inactive | Tb MetRS inh FP 21
O=C1/C(=C/c2c[nH]c3ccccc23)CCC/C1=C\c1c[nH]c2ccccc12	Tb MetRS inh 6.2 | Tb MetRS conf 7.5 | Jurkat tox 18 | Tb MetRS inh FP 18
COc1ccc(OCc2cc(C(=O)NC(C)c3nc(C)cs3)no2)c(Cl)c1 (stereo not given)	none
COc1ccc(NC(=O)Nc2ccccc2)cc1S(=O)(=O)N1CCCCC1	Tb MetRS inh 11 | Tb MetRS conf 27 | Jurkat tox inactive | Tb MetRS inh FP inactive
O=C(CNc1cc(S(=O)(=O)N2CCOCC2)ccc1N1CCCC1)Nc1ccc(Cl)cc1	Tb MetRS inh 47.9 | Tb MetRS conf 65.4 | Jurkat tox inactive | Tb MetRS inh FP 35.3
CCOc1ccc(CSCCNC(=S)Nc2ccccc2)cc1	Tb MetRS inh 14 | Tb MetRS conf 25 | Jurkat tox 16 | Tb MetRS inh FP inactive
COc1ccc(CSCCNC(=S)Nc2ccccc2)cc1Cl	Tb MetRS inh 28 | Tb MetRS conf 41 | Jurkat tox inactive | Tb MetRS inh FP 22
O=c1c2cc(Cl)ccc2[nH]c(=S)n1Cc1ccco1	Tb MetRS inh 8.1 | Tb MetRS conf 12.6 | Jurkat tox inactive | Tb MetRS inh FP inactive
Cc1cc(C)nc(N2CCC(C(=O)N(C)CCc3ccccc3)CC2)n1	none (no result: Tb MetRS inh, DAGLB inh)
Cc1ccccc1Nc1c(-c2ccccn2)nc2ccccn12	none
O=C(CSc1nnc(Nc2ccccc2)s1)Nc1ccc(S(=O)(=O)N2CCOCC2)cc1	Tb MetRS inh 13.2 | Tb MetRS conf 29.0 | Jurkat tox inactive | Tb MetRS inh FP 19.1
O=C(CN1C(=O)NC(c2ccccc2)(c2ccccc2)C1=O)NCc1ccccc1	none
Cc1nnc(Nc2ccc(C(=O)O)cc2)[nH]c1=O	Tb MetRS inh 6.8 | Tb MetRS conf 14 | Jurkat tox inactive | Tb MetRS inh FP inactive
Cc1cc(Br)ccc1NC(=O)CN(C)C(=O)c1ccc(-n2cncn2)c([N+](=O)[O-])c1	none
Cc1cc(C)c(NC(=O)CNC(=O)c2ccc(-n3cncn3)c([N+](=O)[O-])c2)c(C)c1	Tb MetRS inh 8.0 | Tb MetRS conf 35.0 | Jurkat tox inactive | Tb MetRS inh FP inactive
CCOc1ccc(C(=O)NC(C(=O)NCC2CCCO2)C(C)C)cc1 (stereo not given)	none
C(=N\Nc1nc(-c2ccccc2)cs1)/c1ccncc1	none
CCC(=O)Nc1c2c(nn1-c1ccc(OC)cc1)CS(=O)C2 (stereo not given)	none
Nc1ncnc2c1ncn2[C@@H]1O[C@H](CNS(=O)(=O)c2ccc3c(c2)CCN(C(=O)C(F)(F)F)C3)[C@@H](O)[C@H]1O	Tb MetRS inh 8.7 | Tb MetRS conf 17 | Jurkat tox 16 | Tb MetRS inh FP inactive
COc1ccc(C(=O)OCCCN(C)C2CN(Cc3cn(Cc4ccccc4C(F)(F)F)nn3)S(=O)(=O)C2)cc1OC (stereo not given)	none (no result: Tb MetRS inh, DAGLB inh)
Cc1ccccc1OCCCC(=O)Nc1ccc(Br)cc1	Tb MetRS inh 6.4 | Tb MetRS conf 8.2 | Jurkat tox 20 | Tb MetRS inh FP inactive
O=C(CC(=O)Nc1ccc(F)cc1)Nc1ccc(F)cc1	Tb MetRS inh 7.0 | Tb MetRS conf 18 | Jurkat tox inactive | Tb MetRS inh FP inactive
COc1ccc(N=Nc2cc(C)ccc2O)cc1	none
S=C(NCCSCc1ccc(Cl)c(Cl)c1)Nc1ccccc1	Tb MetRS inh 41 | Tb MetRS conf 57 | Jurkat tox inactive | Tb MetRS inh FP 41
Cc1ccc(S(=O)(=O)NC[C@@H]2C[C@H](c3ccccc3)ON2S(=O)(=O)c2ccc(C)cc2)cc1	none (no result: Tb MetRS inh, DAGLB inh)
Cc1cc(Br)ccc1NC(=O)CNC(=O)c1ccc(-n2cncn2)c([N+](=O)[O-])c1	Tb MetRS inh 26.8 | Tb MetRS conf 63.1 | Jurkat tox inactive | Tb MetRS inh FP 29.4
C=CCNC(=S)NNC(=O)c1ccc(=O)n(Cc2ccccc2)c1	Tb MetRS inh 12.7 (no result: DAGLB inh) | Tb MetRS conf 23.6 | Jurkat tox inactive | Tb MetRS inh FP inactive
COc1ccc(-n2nc(C(=O)c3cccs3)cc(-c3nc4ccccc4[nH]3)c2=N)cc1	none
c1ccc2c(c1)CCN(c1ncnc3c1[nH]c1ccccc13)C2	Tb MetRS inh 13 | Tb MetRS conf 9.1 | Jurkat tox 46 | Tb MetRS inh FP inactive

Compound activity (PubChem BioAssay)
